# Experimental data from ChEMBL document CHEMBL1132235, “Thioamides: synthesis, stability, and immunological activities of thioanalogues of Imreg. Preparation of new thioacylating agents using fluorobenzimidazolone derivatives” (1999).
# Legend:
# Mus musculus [1] = assay: In vivo functional activity against Blood Immunophenotyping in mice at 125 mg/kg dose using NK+ as cell subset
# In short: (§1)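 Female C57BL/6 mice, 6–8 weeks old, groups of seven, dosed i.p. once daily for four consecutive days (0, 50, 100 or 125 mg/kg) and sacrificed on day 5. Blood and spleen cells were lysed in ACK buffer (pH 7.3, 5 min), washed in PBS and stained 45 min on ice with FITC/PE surface-marker antibodies. Cells were fixed in 1% paraformaldehyde and read by flow cytometry. Values are relative subset percentages, compared by unpaired t test.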
# Mus musculus [2] = assay: In vivo functional activity against Blood Immunophenotyping in mice at 50 mg/kg dose using CD4+CD45+ as cell subset; in short: as §1
# Mus musculus [3] = assay: In vivo functional activity against Blood Immunophenotyping in mice at 50 mg/kg dose using NK+ as cell subset; in short: as §1
# Mus musculus [4] = assay: In vivo functional activity against spleen Immunophenotyping in mice at 0 mg/kg dose using CD4+CD45+ as cell subset; in short: as §1
# Mus musculus [5] = assay: In vivo functional activity against spleen Immunophenotyping in mice at 0 mg/kg dose using LY5+ as cell subset; in short: as §1
# Mus musculus [6] = assay: In vivo functional activity against spleen Immunophenotyping in mice at 0 mg/kg dose using NK+CD3+ as cell subset; in short: as §1
# Mus musculus [7] = assay: In vivo functional activity against spleen Immunophenotyping in mice at 0 mg/kg dose using TCR+ as cell subset; in short: as §1
# Mus musculus [8] = assay: In vivo functional activity against spleen Immunophenotyping in mice at 100 mg/kg dose using CD4+CD45+ as cell subset; in short: as §1
# Mus musculus [9] = assay: In vivo functional activity against spleen Immunophenotyping in mice at 100 mg/kg dose using CD8+CD45+ as cell subset; in short: as §1
# Mus musculus [10] = assay: In vivo functional activity against spleen Immunophenotyping in mice at 100 mg/kg dose using LY5+ as cell subset; in short: as §1
# Mus musculus [11] = assay: In vivo functional activity against spleen Immunophenotyping in mice at 100 mg/kg dose using NK+CD3+ as cell subset; in short: as §1
# Mus musculus [12] = assay: In vivo functional activity against spleen Immunophenotyping in mice at 100 mg/kg dose using TCR+ as cell subset; in short: as §1
# Mus musculus [13] = assay: In vivo functional activity against spleen Immunophenotyping in mice at 125 mg/kg dose using CD4+CD45+ as cell subset; in short: as §1
# Mus musculus [14] = assay: In vivo functional activity against spleen Immunophenotyping in mice at 125 mg/kg dose using CD8+CD45+ as cell subset; in short: as §1
# Mus musculus [15] = assay: In vivo functional activity against spleen Immunophenotyping in mice at 125 mg/kg dose using LY5+ as cell subset; in short: as §1
# Mus musculus [16] = assay: In vivo functional activity against Blood Immunophenotyping in mice at 0 mg/kg dose using CD4+CD45+ as cell subset; in short: as §1
# Mus musculus [17] = assay: In vivo functional activity against Blood Immunophenotyping in mice at 0 mg/kg dose using NK+ as cell subset; in short: as §1
# Mus musculus [18] = assay: In vivo functional activity against Blood Immunophenotyping in mice at 100 mg/kg dose using CD4+CD45+ as cell subset (value in parentheses indicate P value); in short: as §1
# Mus musculus [19] = assay: In vivo functional activity against Blood Immunophenotyping in mice at 100 mg/kg dose using NK+ as cell subset; in short: as §1
# Mus musculus [20] = assay: In vivo functional activity against Blood Immunophenotyping in mice at 125 mg/kg dose using CD4+CD45+ as cell subset; in short: as §1
# Mus musculus [21] = assay: In vivo functional activity against spleen Immunophenotyping in mice at 125 mg/kg dose using NK+CD3+ as cell subset; in short: as §1
# Mus musculus [22] = assay: In vivo functional activity against spleen Immunophenotyping in mice at 125 mg/kg dose using TCR+ as cell subset; in short: as §1
# Mus musculus [23] = assay: In vivo functional activity against spleen Immunophenotyping in mice at 50 mg/kg dose using CD4+CD45+ as cell subset; in short: as §1
# Mus musculus [24] = assay: In vivo functional activity against spleen Immunophenotyping in mice at 50 mg/kg dose using CD8+CD45+ as cell subset; in short: as §1
# Mus musculus [25] = assay: In vivo functional activity against spleen Immunophenotyping in mice at 50 mg/kg dose using LY5+ as cell subset; in short: as §1
# Mus musculus [26] = assay: In vivo functional activity against spleen Immunophenotyping in mice at 50 mg/kg dose using NK+CD3+ as cell subset; in short: as §1
# Mus musculus [27] = assay: In vivo functional activity against spleen Immunophenotyping in mice at 50 mg/kg dose using TCR+ as cell subset; in short: as §1
# Mus musculus [28] = assay: In vivo functional activity against spleen Immunophenotyping in mice at 0 mg/kg dose using CD8+CD45+ as cell subset; in short: as §1
smiles,measurement,setting,value
N[C@@H](Cc1ccc(O)cc1)/C(S)=N/CC(=O)NCC(=O)O,Activity,Mus musculus [1],6.29
same,Activity,Mus musculus [2],23.94
same,Activity,Mus musculus [3],6.37
same,Activity,Mus musculus [4],41.73
same,Activity,Mus musculus [5],38.03
same,Activity,Mus musculus [6],2.37
same,Activity,Mus musculus [7],58.54
same,Activity,Mus musculus [8],34.63
same,Activity,Mus musculus [9],6.93
same,Activity,Mus musculus [10],40.79
same,Activity,Mus musculus [11],2.99
same,Activity,Mus musculus [12],52.63
same,Activity,Mus musculus [13],31.93
same,Activity,Mus musculus [14],5.46
same,Activity,Mus musculus [15],50.71
same,Activity,Mus musculus [16],22.56
same,Activity,Mus musculus [17],8
same,Activity,Mus musculus [18],22.9
same,Activity,Mus musculus [19],5.84
same,Activity,Mus musculus [20],28.89
same,Activity,Mus musculus [21],3.37
same,Activity,Mus musculus [22],43.59
same,Activity,Mus musculus [23],43.1
same,Activity,Mus musculus [24],5.77
same,Activity,Mus musculus [25],38.56
same,Activity,Mus musculus [26],2.7
same,Activity,Mus musculus [27],59.07
same,Activity,Mus musculus [28],4.97
